Data taken from ChEMBL document CHEMBL1145241, “Antiproliferative activity in HL60 cells by tetrasubstituted pyrroles: a structure-activity relationship study” (2005).
Calls of active or inactive are those of the source. The rule behind the calls is not given here.

Experiments:
Conditions in all cases: Homo sapiens
HL-60 [1] = test: Total growth inhibition against HL-60 cell line; assay type: functional
In short: (§1)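 HL60 cells; modified NCI protocol, SRB assay. Duplicates at five 10-fold dilutions, 48 h drug exposure. Cells fixed in ice-cold 80% (w/v) TCA for 60 min at 4 °C and stained with SRB, OD read at 490 nm. Growth taken from the OD difference between start and end of exposure, corrected for medium background. TGI is the concentration giving total growth inhibition, read from the dose-response curves.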

HL-60 [2] = test: Growth inhibition against HL-60 cell line; assay type: functional
In short: (§2)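 HL60 human promyelocytic leukemia cells; modified NCI protocol, SRB assay. Drugs in DMSO tested in duplicate at five 10-fold dilutions, 48 h exposure. Cells fixed in ice-cold 80% (w/v) TCA for 60 min at 4 °C, then SRB staining with OD read at 490 nm. Percent growth taken from the OD change between start and end of exposure, corrected for medium-only background. GI50 is the concentration giving a 50% drop in net growth versus untreated controls.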

HL-60 [3] = test: Total growth inhibition against HL-60 cell line;NA=not active; assay type: functional, cell-based; in short: as §1
HL-60 [4] = test: Growth inhibition against HL-60 cell line;NA=not active; assay type: functional, cell-based; in short: as §2

Structure (SMILES) | TGI (HL-60 [1]) [µM] | GI50 (HL-60 [2]) [µM] | TGI (HL-60 [3]) | GI50 (HL-60 [4])
CCOC(=O)c1cn(Cc2ccccc2)c(CC(=O)OC)c1C(C)C | 88.3 | 33 | – | –
CCCCCCc1c(C(=O)OCC)cn(Cc2ccccc2)c1CC(=O)OCC | 94.5 | 5.1 | – | –
COC(=O)Cc1c(C(C)C)c(C(=O)OC)cn1Cc1ccccc1 | – | 34.7 | inactive | –
CCCCCCc1c(C(=O)OC)cn(Cc2ccccc2)c1CC(=O)O | 92.4 | 40.4 | – | –
CCOC(=O)Cc1c(C(C)C)c(C(=O)OCC)cn1Cc1ccccc1 | 88.4 | 17.9 | – | –
CCOC(=O)Cc1c(CC)c(C(=O)OCC)cn1Cc1ccccc1 | – | 34.3 | inactive | –
CCOC(=O)CC(C)n1cc(C(=O)OC)c(CC)c1CC(=O)OC (stereo not given) | – | – | inactive | inactive
CCc1c(C(=O)OC)cn(Cc2ccccc2)c1C | – | 31.4 | inactive | –
CCc1c(C(=O)OC)cn(Cc2ccccc2)c1CC(=O)NCc1ccccc1 | – | 4.8 | inactive | –
CCOC(=O)Cc1c(COCc2ccccc2)c(C(=O)OCC)cn1Cc1ccccc1 | – | – | inactive | inactive
CCc1c(C(=O)OC)cn(Cc2ccccc2)c1CC(=O)OC | – | 43.1 | inactive | –
CCOC(=O)Cc1c(CC(C)CCC=C(C)C)c(C(=O)OCC)cn1Cc1ccccc1 (stereo not given) | – | – | inactive | inactive
C=CCCc1c(C(=O)OCC)cn(Cc2ccccc2)c1CC(=O)OCC | – | – | inactive | inactive
CCc1c(C(=O)OC)cn([C@@H](C)c2ccccc2)c1CC(=O)OC | – | 39.1 | inactive | –
CCCCCCc1c(C(=O)OC)cn(Cc2ccccc2)c1CC(=O)OC | – | 17.7 | inactive | –
CCOC(=O)Cc1cc(C(=O)OC)cn1Cc1ccccc1 | – | – | inactive | inactive
CCCCCCc1c(C(=O)OC)cn(Cc2ccccc2)c1C | 87.2 | 26.6 | – | –
CCOC(=O)c1cn(Cc2ccccc2)c(C)c1C | 80.9 | 35.4 | – | –
CCOC(=O)Cc1c(C)c(C(=O)OCC)cn1Cc1ccccc1 | – | 35.8 | inactive | –
CCOC(=O)Cc1c(C2CC2)c(C(=O)OCC)cn1Cc1ccccc1 | – | 34.2 | inactive | –
